# Results of several laboratories.
# Compare with care: the assays were run in different laboratories.
# Observed: metabolic stability
# Host: human
SMILES,test system,setting,half-life [min]
O=c1ccc2ccc(O)cc2o1,liver microsomes,,1.85
CC(C)Oc1ccc(S(=O)(=O)c2ccc(Oc3cc(OCC(N)=O)c(C(=O)C(Cl)Cl)cc3[N+](=O)[O-])cc2)cc1,liver microsomes,20 µM,46.7
CCC(CC)COC(=O)[C@H](C)N[P@@](=O)(OC[C@@H]1C[C@@H](O)[C@H](n2cnc3c(N)ncnc32)O1)Oc1ccccc1,liver microsomes,1 µM,0.67
O=C(c1ccc(F)cc1)C1CCN(CCn2c(=O)[nH]c3ccccc3c2=O)CC1,liver microsomes,,35.4
CCC(CC)COC(=O)[C@H](C)N[P@](=O)(OC[C@@H]1C[C@@H](O)[C@H](n2cnc3c(N)nc(F)nc32)O1)Oc1ccccc1,liver microsomes,1 µM,1.42
O=c1ccc2cc(O)ccc2o1,liver microsomes,20 µM,63.5
O=c1ccc2ccc(O)cc2o1,hepatocytes,1 µM,12.4
CCOc1ccc2ccc(=O)oc2c1,hepatocytes,1 µM,11.4
CSc1ncc(Br)c(C(=O)N[C@@H](CCC(=O)O)C(=O)N[C@@H](Cc2ccc3ccccc3c2)C(=O)N[C@@H](CC(C)C)C(=O)N[C@@H]2C[C@H]2c2ccccc2)n1,plasma,,1900
O=C1CC[C@H](N2Cc3cc(N4CCN(CC5CCN(c6ccc([C@@H]7c8ccc(O)cc8CC[C@@H]7c7ccccc7)cc6)CC5)CC4)ccc3C2=O)C(=O)N1,hepatocytes,1 µM,53.8
CC1(CN)CCN(c2cnc3c(Sc4ccncc4Cl)n[nH]c3n2)CC1,liver microsomes,,36.7
COc1ccc([C@@H]2Sc3ccccc3N(CCN(C)C)C(=O)[C@@H]2OC(C)=O)cc1,liver microsomes,,53.5
Nc1ncnc2c1ncn2[C@@H]1O[C@H](CO)C[C@H]1O,liver microsomes,1 µM,12.3
CC(C)[N+](C)(CCOC(=O)C1c2ccccc2Oc2ccccc21)C(C)C,plasma,,25.8
CCOc1ccc(NC(C)=O)cc1,liver microsomes,,67.1
